RanGTP-Impb inh: inhibitors of RanGTP-importin-beta interaction, primary screen, biochemical, FRET, CFP-Ran, YFP-importin-beta, homogeneous | Ran GTPase (GTP-bound) - importin-beta complex | cell-free CFP-Ran/YFP-importin-beta FRET ratio | inhibition, % (test concentration not listed) | hit rate 1.1% among 300,000 | AID 2216, 2009;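 active = more than half of the replicate wells show a fall in the fluorescence ratio signal beyond about 16%, limit read from the data, passing the limit was not always enough; inconclusive = exactly half of the replicate wells pass the set limit; inactive = fewer than half of replicates pass the limit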;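 note: 0% = DMSO wells and 100% = Ran loaded with GDP instead of GTP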
m-calpain inh: inhibitors of pig calpain II, primary screen, biochemical, fluorogenic peptide substrate, 1536-well; purified calpain II, 30 min; inhibition, % at 16 µM; hit rate 0.37% among 220,000; AID 1236, 2008;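 active = inhibition above about 50%, limit read from the data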
Runt-SMMHC FRET: inhibitors of RUNX1 Runt–CBFb-SMMHC binding, primary screen, biochemical, FRET, Cerulean-Runt, Venus-CBFb-SMMHC, uHTS; AID 1434, 2008; Runt-related transcription factor 1 (Homo sapiens) + Core-binding factor subunit beta …; hit rate 0.74% among 220,000; inhibition, % at 20 µM; Cerulean-Runt/Venus-CBFb-SMMHC FRET ratio 530/480, 1 h;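 active = mean inhibition across duplicate retests at 20 µM reaching about 50%, limit read from the data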;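 note: 0% = DMSO wells and 100% = wells with excess untagged CBFb-SMMHC; inhibitors lower the FRET ratio by blocking Runt binding to CBFb-SMMHC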
FAS TE block: FAS thioesterase domain inhibitors, primary screen, biochemical, fluorescence intensity, uHTS; Fatty acid synthase (Homo sapiens), P49327; recombinant FAS-TE, OMFH fluorogenic substrate, fluorescence endpoint; inhibition, % at 15 µM; hit rate 0.67% among 360,000;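 active = compounds whose normalised, plate-corrected inhibition of enzyme fluorescence in the single-dose primary screen is 50% or more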;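 note: 0% = DMSO with enzyme and 100% = substrate without enzyme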
Runt-CBFb FRET: inhibitors of RUNX1 Runt–CBFb binding, primary screen, biochemical, FRET, Cerulean-Runt, Venus-CBFb, uHTS; Runt-related transcription factor 1 (Homo sapiens) + Core-binding factor subunit beta …; Cerulean-Runt/Venus-CBFb FRET ratio 530/480, 1 h; inhibition, % at 20 µM; hit rate 0.46% among 220,000;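 active = inhibition over about 50% at 20 µM in the single-dose screen, limit read from the data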;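 note: 0% = DMSO wells and 100% = excess unlabeled CBFb competitor control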
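System: Cerulean-labeled Runt domain protein | Quantity: 100 nM of each labeled protein | Schedule: 1 h compound exposure, room temperature | Detection: Fluorescence energy transfer, 422 nm excitation, 530/480 nm emission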
FAS-TE conf: FAS thioesterase domain inhibitors, confirmation, biochemical, fluorescence intensity, single concentration; recombinant FAS-TE, OMFH fluorogenic substrate; AID 624325, 2012; inhibition, % at 15 µM; hit rate 45% among 2,300; shares compounds with FAS TE block;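 active = compounds inhibiting the enzyme by at least 50% at 15 µM in any one of the replicates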;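 note: 0% = enzyme with DMSO only and 100% = wells lacking enzyme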
An asterisk follows results filed as active; ? = inconclusive; . = no result shown. In the library only some 2.1% were active in any assay of this set; here they are far more common.

SMILES | RanGTP-Impb inh | m-calpain inh | Runt-SMMHC FRET | FAS TE block | Runt-CBFb FRET | FAS-TE conf
CC(C)C[C@H]1C(=O)N2CCC[C@H]2[C@]2(O)O[C@](NC(=O)[C@@H]3C=C4c5cccc6[nH]c(Br)c(c56)CC4N(C)C3)(C(C)C)C(=O)N12 (stereo partly specified) | -8 | -62 | 6 | 76* | 1 | 24
CCN(CC(=O)Nc1cc(Cl)ccc1C)C(=O)c1cc([N+](=O)[O-])ccc1N1CCOCC1 | . | . | . | 32 | . | .
Nc1c2c(nc3ccc(Br)cc13)N(c1ccccc1)CC2 | . | -104 | -12 | 10 | 26 | .
N#CC1=C(N)Oc2n[nH]c(-c3ccc(F)cc3)c2C1c1cccnc1 (stereo unspecified) | 3 | -26 | 0 | -9 | -1 | .
NC(=O)C1CCN(CC(O)COc2ccc(-c3ccccc3)cc2)CC1 (stereo unspecified) | 4 | . | . | -3 | . | .
Cc1ccc(Nc2nnc(-c3ccc(N4CCOCC4)c([N+](=O)[O-])c3)c3ccccc23)cc1 | -4 | -23 | -1 | 64* | -1 | 13
O=C(COC(=O)c1cc([N+](=O)[O-])ccc1N1CCOCC1)Nc1c(Cl)cccc1C(F)(F)F | 0 | . | . | 65* | . | 62*
Cc1cccc(C2Nc3ccccc3C(=O)N2NC(=O)c2ccc([N+](=O)[O-])cc2)n1 (stereo unspecified) | 3 | -3 | -1 | 53* | 1 | 62*
CC(=O)Nc1ccc(NC(=O)c2nc(S(=O)(=O)Cc3cccc(C)c3)ncc2Cl)cc1 | 3 | . | . | 27 | . | .
COc1ccc2ccc(OCC(=O)Nc3cc(C)on3)cc2c1 | . | . | . | -2 | . | .
Cc1ccc(NC(=O)CN(C)C(=O)c2cccc(S(=O)(=O)NCc3cccs3)c2)cc1 | . | . | . | -1 | . | .
CCOc1ccccc1NC(=O)c1nc(S(=O)(=O)Cc2ccccc2)ncc1Cl | 1 | . | . | 60* | . | 59*
CCCN(CC(=O)Nc1ccccc1C)C(=O)c1ccc(N2CCCCC2)c([N+](=O)[O-])c1 | 0 | . | . | 10 | . | .
CSc1nc2ccccc2n1Cc1cccc([N+](=O)[O-])c1 | -2 | 6 | -7 | 59* | -2 | 29
CC(OC(=O)c1ccc(Cl)c([N+](=O)[O-])c1)C(=O)N1CCN(Cc2ccccc2)CC1 (stereo unspecified) | . | . | . | 73* | . | 54*
COc1ccc(OC)c(S(=O)(=O)ON2C(=O)c3ccccc3C2=O)c1 | -2 | . | . | 79* | . | 66*
Cc1ccc(NC(=O)/C(=C/C=C/c2ccccc2)NC(=O)c2ccccc2)cc1 | -3 | -24 | 4 | 63* | 0 | 22
CC(NC(=O)C(C(=O)c1cccc([N+](=O)[O-])c1)n1cc(Cl)ccc1=O)c1ccccc1 (stereo unspecified) | -2 | -5 | -4 | 59* | 2 | 65*
O=C1[C@@H]2[C@@H](CN3CN(c4ccccc4)N=C(c4ccccc4)[C@@]23c2ccccc2)C(=O)N1c1ccccc1 | . | . | . | 57* | . | 15
COc1ccc(NC(=O)Nc2cccc3ccccc23)cc1S(N)(=O)=O | 2 | . | . | 6 | . | .
COCCN(CCOC)Cc1c(O)ccc2c1O/C(=C\c1ccco1)C2=O | -57 | . | . | -19 | . | .
COc1ccccc1CNC(=O)c1cc(S(=O)(=O)N2CCN(c3ccccc3)CC2)ccc1Cl | . | . | . | 65* | . | 25
O=C(Nc1ccc(Cc2ccncc2)cc1)c1cc([N+](=O)[O-])ccc1N1CCOCC1 | -6 | 7 | 2 | 82* | -1 | 88*
O=C(CN1c2ccccc2S(=O)(=O)c2ccccc21)NCc1ccc(F)cc1 | 2 | . | . | 3 | . | .
COCCNC(=O)C(c1ccc(F)cc1)N(C(=O)CCC(=O)Nc1nccs1)c1cccc(C)c1 (stereo unspecified) | . | -27 | -2 | 1 | -2 | .
SMILES | RanGTP-Impb inh | m-calpain inh | Runt-SMMHC FRET | FAS TE block | Runt-CBFb FRET | FAS-TE conf
CCOc1cc(/C=N/Nc2nc(N3CCCCC3)nc(N3CCCCC3)n2)ccc1OC(=O)c1ccco1 | 0 | -81 | 1 | 71* | -3 | 2
O=C1c2cccc3cccc(c23)C(=O)N1OS(=O)(=O)c1ccc(Cl)cc1 | 2 | -211 | 1 | 52* | -1 | 14
CS(=O)(=O)N1CCc2cc(-c3csc(NC(=O)Cc4cccs4)n3)ccc21 | 0 | -121 | -1 | 62* | 2 | 29*
CC(C)OC(=O)[C@H]1[C@H](c2ccc(Cl)cc2)[C@@](C#N)(C(N)=O)[C@@H]2C=CC(C(N)=O)=CN21 | -7 | -3 | -8 | 59* | -3 | 59*
COc1ccc2c(c1)OC[C@H]1[C@H]2N2C(=O)c3cc(OC)ccc3NC(=O)[C@@]2(C)[C@H]1c1ccccc1 | . | . | . | 95* | . | 54*
Cc1[nH]nc2c1C(c1c[nH]c3ccccc13)C(C#N)=C(N)O2 (stereo unspecified) | 6 | -9 | -2 | -4 | -3 | .
CC(C)N1CCN(C(=O)C2CCC(=O)N(CCc3cccc(F)c3)C2)CC1 (stereo unspecified) | -4 | . | . | -2 | . | .
O=C(CN1CCN(c2ccccc2)CC1)Nc1cccc([N+](=O)[O-])c1 | 5 | -1 | -3 | 51* | 1 | 50*
COc1cc(C2C3C(=O)N(c4ccccc4)C(=O)C3ON2c2ccccc2)cc(OC)c1OC (stereo unspecified) | 1 | 31 | 0 | 2 | -3 | .
CCCC12CN(C(=O)c3ccc([N+](=O)[O-])cc3)CC(C)(CN(C(=O)c3ccc([N+](=O)[O-])cc3)C1)C2=O | 2 | 0 | -5 | 55* | 0 | 62*
CCN(Cc1ccccc1)c1ccc(/C=N/NC(=O)c2cccc(S(=O)(=O)N3CCOCC3)c2)cc1 | -2 | -96 | -39 | 82* | -131 | 8
O=C(COC(=O)C1CCCCC1)Nc1cc([N+](=O)[O-])ccc1F | 2 | 46 | 2 | 63* | 0 | 69*
C/C(=N\NC(=O)c1ccc2c(c1)OCO2)c1ccc(NC(=O)CCCC(=O)O)cc1 | 1 | . | . | -4 | . | .
COCc1cc(C)nc(SCC[N+](C)(C)CC(=O)Nc2ccccc2)c1C#N | -1 | -22 | -2 | 53* | 0 | 63*
COc1ccc(NC(=O)c2ccc3ccccc3n2)cc1S(=O)(=O)Nc1ccccc1Cl | 1 | -12 | 2 | 64* | 0 | 13
O=C(NC1CC1)c1ccc(NS(=O)(=O)c2ccc(F)cc2)cc1 | 0 | . | . | -6 | . | .
CC(C)(O)c1cc2ccc(C#CCCN3C(=O)c4ccccc4C3=O)cc2c(=O)o1 | . | . | . | -8 | . | .
COc1ccc(CCn2c(=N)c(C(=O)NC3CCCC3)cc3c(=O)n4ccccc4nc32)cc1OC | 3 | . | . | -12 | . | .
Cc1csc2c(N3CCN(C(=O)Nc4ccccc4)CC3)ncnc12 | 0 | -1 | 2 | -1 | 1 | .
O=C(Nc1ccccc1[N+](=O)[O-])OCC=Cc1ccccc1 | . | . | . | 55* | . | 59*
COc1ccc(-n2nc3c(N)n[nH]c3cc2=O)cc1 | -14 | -31 | -20 | -14 | -6 | .

Bioassay records from PubChem BioAssay.
